Experimental findings from ChEMBL document CHEMBL1132442, “Preparation and characterization of novel trans-[PtCl(2)(amine)(isopropylamine)] compounds: cytotoxic activity and apoptosis induction in ras-transformed cells” (J Med Chem, 1999) are described below.

For orientation: IC50 means the point on the concentration scale where inhibition reaches its midpoint. A low value points to inhibition by little substance.

In assay [1] the test system is PAM212. Kind of assay: Cytotoxicity against murine keratinocytes transformed with the H-ras oncogene Pam212-ras (cis-DDP resistant) (obtained by MTT assay). The class given is functional, cell-based, Mus musculus. The gist of the method:
(§1)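 MTT survival assay: compounds added to cultured cells at final 0–200 μM, read 24 h later by absorbance at 520 nm. IC50 from plots of % survival versus concentration (μM). Quadruplicate experiments. Compound stocks 1 mg/mL in PBS, freshly prepared.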
(In general: Tetrazolium dyes change colour on reduction, which living cells bring about.)

The test system of another assay is HL-60. Kind of assay: Cytotoxicity against human promyelocytic leukemia cell line HL-60 (obtained by MTT assay). The assay is classed as functional, cell-based. The gist of the method: as §1
The test system of another assay is Jurkat. Kind of assay: Cytotoxicity against human acute T-cell leukemia cell line JURKAT (obtained by MTT assay). The class given is functional, cell-based. The gist of the method:
as §1

Assay [2] relates to Vero. In words: Cytotoxicity against […] cell line VERO(obtained by MTT assay). The class given is functional, cell-based, Chlorocebus sabaeus. A digest of the protocol: as §1
Assay [3] relates to PAM212. In words: Cytotoxicity against normal murine keratinocytes Pam212 (obtained by MTT assay). The assay is classed as functional, cell-based, Mus musculus. The gist of the method:
as §1

The subject of the next assay is HeLa. Kind of assay: Cytotoxicity against human cervix epithelial carcinoma cell line HeLa (obtained by MTT assay). The assay is classed as functional, cell-based. A digest of the protocol:
as §1

The subject of assay [4] is Vero. In words: Cytotoxicity against […] cell line VERO (obtained by MTT assay). The class given is functional, cell-based, Chlorocebus sabaeus. The gist of the method: as §1

On to CISPLATIN, for which the IC50 in the assay with PAM212 [1] stood at 156 µM; with HL-60, 25 µM; with Jurkat, 7 µM; in the assay on Vero [2], 50 µM; in the assay on PAM212 [3], 114 µM; in the assay on HeLa, 38 µM.
In the case of TRANSPLATIN, the IC50 in the assay on PAM212 [1] was found to be 164 µM; with HL-60 it was 50 µM; in the assay on Jurkat, 22 µM; in the assay on Vero [2], 148 µM; in the assay with PAM212 [3], 123 µM; with HeLa, 89 µM.
As for “Trans-[PtCl2(butylamine)(isopropylamine)]”, the IC50 with PAM212 [1] was 21 µM; in the assay on HL-60, 18 µM; in the assay with Jurkat, 7 µM; in the assay on Vero [2], 46 µM; in the assay with PAM212 [3], 71 µM; with HeLa, 35 µM.
For the substance “Trans-[PtCl2(dimethylamine)isopropylamine)] (tdmaipa)”, the IC50 in the assay with PAM212 [1] was 6 µM; with HL-60 it was 17 µM; in the assay on Jurkat, 5 µM; in the assay with PAM212 [3] it was 56 µM; in the assay with Vero [4] it was 47 µM; in the assay with HeLa, 32 µM.
In the case of “Trans-[PtCl2(isopropylamine)(propylamine)]”, the IC50 turned out to be 32 µM in the assay on PAM212 [1]; 20 µM in the assay with HL-60; 5 µM in the assay with Jurkat; 52 µM with Vero [2]; 50 µM with PAM212 [3]; 43 µM in the assay on HeLa.
